This is an account of results in ChEMBL document CHEMBL1147186, “Dibenzothiazoles as novel amyloid-imaging agents” (Bioorg Med Chem, 2007).

Data set [1] has as its target Amyloid-beta precursor protein (Homo sapiens, UniProt P05067). In words: Displacement of [3H]PIB from beta amyloid in brain homogenate from Alzheimer's patient. In kind it is tissue-based. Put shortly: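 Competition binding against [3H]PIB (0.05 nM final) in postmortem AD gray-matter homogenate prepared in PBS pH 7.4. Inhibitors at 10^-5 to 10^-12 mol/L (PBS, under 1% DMSO), incubated 37 °C for 1 h. Bound radioligand was collected by GF/B vacuum filtration, washed three times with PBS and scintillation-counted. Nonspecific binding was defined with 10 µM PIB. Ki was obtained by nonlinear regression.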
On the technique in general: Displacement assays read how much labelled ligand stays bound in the presence of the test substance.

A short description of data set [2]: Partition coefficient, log P of the compound. In kind it is physicochemical. To be noted: octanol/water. Put shortly:
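Shake-flask logP using the [125I] radioligand (RCP >98%) in n-octanol and 0.1 M phosphate buffer pH 7.4. Mixture vortexed 3 min at room temperature and centrifuged 3500 rpm for 5 min. Both phases were weighed and counted; logP is log of the cpm/g octanol to cpm/g buffer ratio. The octanol phase was repartitioned until values were consistent; done in triplicate.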

For data set [3], the system named is Brain. In words: Biodistribution in Swiss-Webster mouse brain at 0.185 MBq, iv after 30 mins. In kind it is ADME, organism-based. Particulars: in vivo, 0.5 h. The method in brief: (§1)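 Radioiodinated tracer in saline/ethylene glycol/ethanol/HCl vehicle, single tail-vein injection under anesthesia into 2-month-old Swiss-Webster mice (n = 3 per time point). Animals killed by heart puncture at 2, 30 and 60 min; brain removed, weighed and gamma-counted. Uptake expressed as % injected dose per gram.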

The test system of data set [4] is Brain. The data set is described as follows: Biodistribution in Swiss-Webster mouse brain at 0.185 MBq, iv after 60 mins. In kind it is ADME, organism-based. To be noted: in vivo, 1 h. The method in brief:
as §1

For data set [5], the system named is Brain. The data set is described as follows: Biodistribution in Swiss-Webster mouse brain at 0.185 MBq, iv after 2 mins. Particulars: in vivo. In kind it is ADME, organism-based. The method in brief: as §1

Sequence of Amyloid-beta precursor protein (P05067 whole entry): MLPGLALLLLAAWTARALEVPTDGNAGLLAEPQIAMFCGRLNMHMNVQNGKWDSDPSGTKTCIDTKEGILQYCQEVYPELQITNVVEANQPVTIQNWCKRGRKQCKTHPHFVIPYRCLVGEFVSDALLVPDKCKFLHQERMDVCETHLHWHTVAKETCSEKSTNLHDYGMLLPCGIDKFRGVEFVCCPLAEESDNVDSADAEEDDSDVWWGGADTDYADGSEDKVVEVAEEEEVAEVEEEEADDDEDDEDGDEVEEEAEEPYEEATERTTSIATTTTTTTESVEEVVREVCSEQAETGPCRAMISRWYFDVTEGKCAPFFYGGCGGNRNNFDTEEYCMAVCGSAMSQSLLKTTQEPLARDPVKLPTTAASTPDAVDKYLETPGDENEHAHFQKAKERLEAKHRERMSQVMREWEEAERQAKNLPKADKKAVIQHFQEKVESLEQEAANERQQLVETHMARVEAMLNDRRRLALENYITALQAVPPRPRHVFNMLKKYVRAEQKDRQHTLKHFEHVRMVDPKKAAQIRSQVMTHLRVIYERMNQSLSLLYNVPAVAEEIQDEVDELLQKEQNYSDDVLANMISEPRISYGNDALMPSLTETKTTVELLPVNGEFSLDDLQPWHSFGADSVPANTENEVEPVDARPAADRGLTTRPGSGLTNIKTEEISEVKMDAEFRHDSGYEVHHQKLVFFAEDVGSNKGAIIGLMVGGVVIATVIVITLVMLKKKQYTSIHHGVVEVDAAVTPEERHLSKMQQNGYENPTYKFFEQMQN

As usually defined, the Ki is a measure of affinity in units of concentration, obtained from inhibition or displacement. Molecule `Nc1ccc(-c2nc3ccc(-c4nc5ccc(F)cc5s4)cc3s2)cc1` showed an inhibition constant (Ki) in data set [1] of 36 nM.

Consider `Nc1ccc(-c2nc3ccc(-c4nc5ccccc5s4)cc3s2)cc1`, for which the affinity in data set [1], expressed as Ki, was 25 nM.

The logP is a log measure of how a compound divides between an organic and an aqueous phase. Read a high logP as a more lipophilic compound. `Nc1ccc(-c2nc3ccc(-c4nc5ccccc5s4)cc3s2)cc1I` yielded a lipophilicity (logP) in data set [2] of 2.7. In addition, affinity in data set [1] was put at a Ki of 21 nM.

As to `Nc1ccc(-c2nc3ccc(-c4nc5ccccc5s4)cc3s2)cc1[125I]`, the Drug uptake stood at 0.78 % ID/g with Brain [3], 0.43 % ID/g with Brain [4] and 3.71 % ID/g with Brain [5]. The molecule further came in with a lipophilicity (logP) in data set [2] of 2.7.

Turning to `Nc1ccc(-c2nc3ccc(-c4nc5ccc(Cl)cc5s4)cc3s2)cc1`, in data set [1], the inhibition constant (Ki) was found to be 34 nM.

The molecule `CNc1ccc(-c2nc3ccc(-c4nc5ccc(F)cc5s4)cc3s2)cc1` came in with a Ki in data set [1] of 27 nM.

For the molecule `COc1ccc2nc(-c3ccc4nc(-c5ccc(N)cc5)sc4c3)sc2c1`, the affinity in data set [1] corresponds to a Ki of 25 nM.

In the case of `CN(C)c1ccc(-c2nc3ccc(-c4nc5ccc(F)cc5s4)cc3s2)cc1`, in data set [1], affinity was put at a Ki of 23 nM.

In data set [1], `CNc1ccc(-c2nc3ccc(-c4nc5ccc(Cl)cc5s4)cc3s2)cc1` gave an inhibitory constant (Ki) of 6.8 nM.

The molecule `CNc1ccc(-c2nc3ccc(-c4nc5ccccc5s4)cc3s2)cc1` showed a Ki in data set [1] of 22 nM.
